Source: PubChem BioAssay (several laboratories)
Only some compounds are listed: those with a hit (about 1.5% of all), similar ones and a draw of the others.
Rin1 Abl inh – blocks binding of human Rin1 to Abl; 360,000 compounds, 0.4% hits; inhibition, % at 7.35 µM; TR-FRET Rin1/Abl binding, biochemical; P00519+Q13671; AID 588664; in the data active = inhibition above about 5%, passing the limit was not always enough
TbMetRS inhib – Trypanosoma brucei MetRS inhibition. purified T. brucei MetRS, ATP depletion, Kinase-Glo luminescence. inhibition, % at 11.9 µM. 360,000 compounds, 0.4% hits. AID 624268;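 active = inhibition above a per-plate cutoff of the control wells' mean inhibition plus 3 SD, cut at about 5.5% in these data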;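 note: 0% = DMSO wells median and 100% = median of wells with control inhibitor compound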
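Measured by: Kinase-Glo luciferase luminescence reporting remaining unconsumed ATP. Material: purified T. brucei MetRS enzyme. Doses: 11.9 µM compound single dose, 0.9% DMSO. Medium: HEPES buffer containing pyrophosphatase, BSA, spermine, DTT. Times: 15 min preincubation, 2 h reaction, all 25 °C. Reagent: methionine, ATP and bulk E. coli tRNA.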
Cardio protect – myocardial damage modulation in H9c2 cells | H9c2 cardiomyocytes, H2O2 injury protection, ATPLite, 2 h | protection from H2O2 cell death, % at 20 µM | 360,000 compounds, 0.63% hits;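 active = compounds giving at least 50% protection of heart cells from peroxide-induced death in the single-dose screen, raw or plate-pattern-corrected value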;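 note: 0% = DMSO wells with peroxide and 100% = DMSO wells without peroxide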
PKA-R2B act – PKA-R2B complex activation; P22694+P31323; PKA-R2B holoenzyme dissociation, Cy5-IP20 fluorescence polarization; R2B truncated from residue 108, S112A mutant; 0% DMSO only, 100% 113 µM cGMP; activation, % at 11.4 µM; 340,000 compounds, 0.079% hits; AID 504700;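 active = activation above a cutoff set at the mean over all compounds plus 3 SD, cut at about 18% in these data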;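 note: higher means more holoenzyme dissociation and a rise in polarization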
PKA-R1A act – activators of PKA-R1A complex; P00514+P68181; activation, % at 11.4 µM; AID 504707; PKA-R1A dissociation, Cy5-IP20 fluorescence polarization; scaled: DMSO 0%, 113 µM cGMP 100%; 340,000 compounds, 0.083% hits;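 active = percent activation above the mean of all tested compounds plus 3 SD, cut at about 19% in these data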;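 note: higher means more PKAc released from R1A so a rise in polarization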
* hit, by the source's call; . = no result shown.

SMILES	Rin1 Abl inh	TbMetRS inhib	Cardio protect	PKA-R2B act	PKA-R1A act
O=C(Nc1cccnc1)C1CC(=O)N(c2ccc(F)cc2)C1 (stereo unspecified)	0	-1	0	-15	1
COC(=O)c1ccc(CSc2ccc3nnc(-c4cccc(F)c4)n3n2)o1	-9	-1	105*	6	-12
CCc1c(O)nc(SCC(=O)Nc2ccccc2)n(-c2ccccc2)c1=O	0	-1	-3	7	3
COc1ccc(CNC(=O)COC(=O)c2ccc(F)c(S(=O)(=O)N3CCOCC3)c2)cc1	3	0	5	-4	6
Oc1c(Br)cccc1/C=N/c1ncn[nH]1	0	0	67*	5	3
O=C(NCCCN1CCCC1=O)c1ccc(NS(=O)(=O)c2ccccc2)cc1	-1	0	4	1	-7
Cc1nc(N/N=C/c2cccc(F)c2)cc(N2CCOCC2)n1	0	-2	19	-9	-6
Cc1ccc(Cn2c(CCNc3nc(-c4ccc(Cl)c([N+](=O)[O-])c4)cs3)nc3cc(C(=O)NCCCO)ccc32)cc1	4	0	70*	-10	-3
Cc1ccn2c(C(C)O)nnc2c1 (stereo unspecified)	1	0	1	-7	5
O=C(CCC(=O)Nc1ccc(Br)cc1)N/N=C/c1ccccc1O	-3	1	42	-6	6
COc1ccc2[nH]c(=O)c(CNc3cccc(C)c3)cc2c1	-5	0	31	-1	-2
N#C/C(=C\c1ccc(N2CCOCC2)c([N+](=O)[O-])c1)c1nc2ccccc2[nH]1	-3	0	62*	-11	-14
COc1ccccc1NS(=O)(=O)c1cccc(NC(=O)NCCCl)c1	0	-1	3	2	-6
COc1cc(/C=N/NC(=O)NC23CC4CC(CC(C4)C2)C3)ccc1OCC(N)=O	4	1	62*	6	-3
CCC1(CC)C(=O)N(C)C(=O)NC1=NCc1ccccc1	0	-1	14	0	-12
O=C(CSc1nc(-c2ccc(F)cc2)nc2c1Cc1ccccc1O2)Nc1cccc(C(=O)O)c1	4	-1	5	-2	0
CSc1ccccc1NC(=O)CN1CCN(c2ccccn2)CC1	-1	0	2	1	7
CCCc1cc(=O)oc2cc(OC(=O)CN3C(=O)NC4(CCCC4)C3=O)ccc12	3	-1	61*	-4	-3
O=C(COc1cccc2c1CCNC2=O)Nc1cccc(F)c1	-5	0	74*	-9	-17
CCOc1cc(-c2cc(-c3ccc(N)cc3)nc(N)c2C#N)ccc1O	-2	-1	116*	-3	-8
O=c1c(O)c(-c2cc(O)c(O)c(O)c2)oc2cc(O)cc(O)c12	55*	5	24	-12	-1
COc1cc(/C=C(/C#N)c2nc3ccccc3[nH]2)ccc1OCC(=O)Nc1ccccc1C(C)C	1	0	68*	-6	0
COc1ccc(CNc2cc(C)ccn2)cc1	4	1	0	7	11
COc1ccc(/C=N/NC(=O)c2cc3c(OC)ccc(OC)c3[nH]2)cc1O	-3	1	66*	9	-4
COc1cccc(CN(CCC(C)C)S(=O)(=O)c2cc(Br)ccc2Br)c1	1	0	-11	1	-5
SMILES	Rin1 Abl inh	TbMetRS inhib	Cardio protect	PKA-R2B act	PKA-R1A act
CC(=O)Nc1cccc(CCc2nc3ccccc3[nH]2)c1	-1	0	-8	2	4
COCc1cc(C)nc(SCC(=O)c2ccc(O)c(O)c2)c1C#N	-1	0	76*	4	1
CC(=O)NS(=O)(=O)c1ccc(NC(=O)c2ccc(S(=O)(=O)N3CCCC3)cc2)cc1	4	0	0	-5	1
COc1cccc(/C=N/NC(=O)C(=O)N/N=C/c2cccc(OC)c2O)c1O	5	0	66*	.	.
CC1=C[C@H](C)[C@H](c2c(F)cccc2Cl)CC1=O	-4	-1	4	-16	0
CN(CC(=O)Nc1ccccc1Br)C(=O)Cn1[nH]c(=O)c2ccccc2c1=O	-2	-1	83*	-4	-4
O=C(Nc1ccc2nc(-c3ccco3)c(-c3ccco3)nc2c1)N1CCN(c2ccccn2)CC1	-1	-1	117*	0	6
O=C(CCc1nc2ccccc2c(=O)[nH]1)NCc1ccco1	2	0	76*	-12	-6
Cc1ccc(C2=C(O)C(=O)C(c3ccc(C)cc3)=C(O)C2=O)cc1	2	0	10	0	0
O=C(Nc1cccc(Cl)c1)c1nc[nH]c1C(=O)NCCCNC(=O)c1[nH]cnc1C(=O)Nc1cccc(Cl)c1	5	0	80*	-4	1
COCCNC(=O)C(c1ccc(C)o1)N(C(=O)Cn1nnc2ccccc21)c1ccccc1 (stereo unspecified)	0	0	-1	-12	0
COc1ccc(Cl)cc1NC(=O)CN(C)C(=O)Cn1[nH]c(=O)c2ccccc2c1=O	4	0	84*	4	2
Cc1ccc(NC(=S)N(Cc2ccc(Cl)cc2)Cc2ccc(C(=O)O)cc2)cc1Cl	-1	0	-4	6	-1
CCOC(=O)C1CCCN(C(=O)c2cc(F)ccc2C)CC1 (stereo unspecified)	3	0	-3	.	.
C=CCn1c(COc2ccccc2)nnc1SC(C)C(=O)N/N=C/c1cc(Cl)ccc1O (stereo unspecified)	0	-1	67*	0	-2
CCOC(=O)N1CCN(C(=O)CSc2nc3ccccc3c(=O)n2-c2ccccc2)CC1	2	-1	52*	3	-2
Cc1ccc(S(=O)(=O)N2CCCC2CNC(=O)C(=O)NCCN2CCOCC2)cc1 (stereo unspecified)	0	0	2	6	9
COC(=O)C1=CN(c2ccc(F)cc2)C=C(C(=O)OC)C1c1ccc(O)cc1	0	0	1	-6	-16
Cn1c(NCc2ccco2)nc2c1c(=O)n(Cc1ccc(Cl)cc1)c(=O)n2C	1	-2	51*	-12	-12
CC(C)(C)OC(=O)NCc1ccc(NC(=O)c2nc[nH]c2C(=O)NCCCNC(=O)c2[nH]cnc2C(=O)Nc2ccc(CNC(=O)OC(C)(C)C)cc2)cc1	-1	0	52*	-4	2
Cn1c(SCc2ccccc2C#N)nnc1-c1ccncc1	1	0	2	-10	-7
COc1cc2c(cc1OC)C(C)N(C(=O)c1cc3c(C)cc(C)cc3[nH]1)CC2 (stereo unspecified)	0	0	-2	-4	-6
C[C@@H]1CN([C@H](C)CO)C(=O)CCCn2nncc2CO[C@@H]1CN(C)C(=O)Nc1ccc2c(c1)OCO2	1	-1	10	-10	2
Cc1cnc(NC(=O)CSc2nc3ccccc3c(=O)[nH]2)s1	-3	0	59*	-5	-7
O=C(N/N=C/c1ccc(O)cc1)c1ccc(COc2cc(Cl)ccc2Cl)o1	1	-1	68*	4	0
